SENP1 inh – blocks the human SENP1 SUMO protease catalytic domain; Q9P0U3; recombinant SENP1 catalytic domain, CyPet-SUMO1-YPet FRET cleavage; inhibition, % at 10 µM; 0.21% of 360,000 active; AID 624204;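 active = inhibition at least 30% at 10 µM, raw YFP signal under a set limit, fluorescence ratio 0.5 to 1.5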;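 note: 0% = enzyme with DMSO and 100% = no enzyme wells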
Target sequence (Q9P0U3 419-644 limits assumed): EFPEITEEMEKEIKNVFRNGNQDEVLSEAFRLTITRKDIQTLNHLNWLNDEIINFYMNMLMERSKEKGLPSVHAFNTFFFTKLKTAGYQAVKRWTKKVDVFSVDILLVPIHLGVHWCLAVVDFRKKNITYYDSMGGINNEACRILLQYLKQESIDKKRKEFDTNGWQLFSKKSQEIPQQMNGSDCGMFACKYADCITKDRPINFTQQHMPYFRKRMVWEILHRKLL
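Assay system – human recombinant His6-tagged SENP1 catalytic domain enzyme · Input – SENP1 enzyme, 20 pM final · Buffer or medium – Tris pH 8 buffer plus EDTA, NaCl, BME, BSA, NP40, catalase · Schedule – 50 min reaction at room temperature · Technique – FRET read of cyan and yellow fluorescence · Control set – no-enzyme wells low, DMSO-plus-enzyme wells high control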
SENP8 block-1 – inhibitors of human SENP8 protease. Q96LD8. recombinant SENP8, Nedd8 substrate fluorescence. inhibition, % at 20 µM. 0.64% of 360,000 active. AID 602440; in the data active = inhibition mostly above about 40%, no sharp cut-off; inactive = mostly below about 27%
SENP8 block-2 – blocks the human protease SENP8; 1.2% of 330,000 active; purified SENP8, Z-RLRGG-aminoluciferin cleavage, luminescence; inhibition, % at 10 µM; in the data active = inhibition above about 50%
SENP6 block – inhibitors of human SENP6 protease; Q9GZR1; Recombinant SENP6 catalytic domain, aminoluciferin luminescence; inhibition, % at 10 µM; 1.8% of 330,000 active; AID 2599;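 active = inhibition above about 50% at the single tested dose, limit read from the data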;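 note: plate controls were DMSO wells with enzyme for no effect and DMSO wells lacking enzyme for full effect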
SENP7 inh – blocks the human protease SENP7; recombinant SENP7, Z-RLRGG-aminoluciferin luminescence, 40 min; inhibition, % at 5 µM; 1.5% of 330,000 active;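 active = inhibition above about 50% at the single test dose, limit read from the data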;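 note: plate controls were DMSO with enzyme for no effect and no enzyme buffer wells for full effect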
Target sequence (Q9BQF6 706-1050 limits assumed): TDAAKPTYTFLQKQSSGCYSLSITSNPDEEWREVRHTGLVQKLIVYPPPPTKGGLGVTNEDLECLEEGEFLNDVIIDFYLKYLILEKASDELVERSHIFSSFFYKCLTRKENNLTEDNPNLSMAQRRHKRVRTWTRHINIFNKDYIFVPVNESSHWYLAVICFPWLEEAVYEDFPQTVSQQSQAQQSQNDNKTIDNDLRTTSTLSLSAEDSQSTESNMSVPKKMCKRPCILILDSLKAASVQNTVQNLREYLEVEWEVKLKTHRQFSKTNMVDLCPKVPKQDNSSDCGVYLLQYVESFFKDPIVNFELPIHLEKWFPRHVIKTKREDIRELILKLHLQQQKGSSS
SENP8 conf – confirmation of human SENP8 protease inhibitors; shares compounds with SENP7 inh; Recombinant SENP8, Z-RLRGG-aminoluciferin luminescence, 60 min; inhibition, % at 12.5 µM; 40% of 6,200 active; AID 488912;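 active = mean inhibition across replicates above about 50%, limit read from the data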
SENP6 confirm – confirmation of human SENP6 protease inhibitors; shares compounds with SENP7 inh; recombinant SENP6, Z-RLRGG-aminoluciferin luminescence; inhibition, % at 12.5 µM; 58% of 6,200 active; AID 488915
SENP7 confirm – human SENP7 inhibition, confirmed; AID 488917; inhibition, % at 12.5 µM; 69% of 6,200 active; shares compounds with SENP7 inh; recombinant SENP7, Z-RLRGG-aminoluciferin luminescence, 40 min
Casp3 select – selectivity test for SENP inhibitors: human caspase-3 inhibition; AID 488918; inhibition, % at 12.5 µM; 60% of 6,200 active; purified caspase-3, Z-DEVD-aminoluciferin luminescence, 60 min; shares compounds with SENP7 inh;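 active = mean inhibition above about 50%, limit read from the data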;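 note: plate controls were enzyme with DMSO for no effect and wells without caspase-3 for full effect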
SENP luc ctr – counter-screen for SENP inhibitors: luminescence interference. shares compounds with SENP7 inh. Pre-incubated SENP8/Z-RLRGG-aminoluciferin, luciferase luminescence interference. inhibition, % at 12.5 µM. 39% of 6,200 active;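 active = mean inhibition above about 50% when retested at one dose, limit read from the data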;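 note: plate controls were DMSO wells with completed reaction for no effect and substrate without enzyme for full effect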
* marks the source's active call; other numbers are inactive results; x = no result shown. A selection: hits, their analogues and other compounds. The true share with any hit is near 2.5%.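 Rule for the calls, unless noted: active = mean inhibition above about 50% in the one-dose retest (limit read from the data); inactive = the rest.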

SMILES	SENP1 inh	SENP8 block-1	SENP8 block-2	SENP6 block	SENP7 inh	SENP8 conf	SENP6 confirm	SENP7 confirm	Casp3 select	SENP luc ctr
CCOC(=O)c1ccc(NC(=O)c2ccccc2C)cc1	2	6	58*	70*	65*	69*	59*	87*	54*	55*
O=[N+]([O-])c1ccc2nc(N3CCCC3)sc2c1	-10	9	24	27	44	x	x	x	x	x
CC(=O)Nc1ccc(S(=O)(=O)N(C)CC(=O)OCC(=O)N2CCCCCC2)cc1	1	5	7	0	-1	x	x	x	x	x
CCCn1c(N)c(N(CCOC)C(=O)CSc2cc(C)c3ccccc3n2)c(=O)[nH]c1=O	-1	-3	x	x	x	x	x	x	x	x
CCc1cc(C(=O)Nc2ncccc2O)sc1C	2	1	40	66*	67*	52*	53*	86*	81*	63*
CC(C)(C)C(=O)c1cnc(Nc2ccccc2Cl)s1	-11	-390	79*	90*	83*	86*	90*	97*	75*	83*
Clc1cc(Cl)c2nc(N3CCCCC3)sc2c1	1	16	27	67*	47	18	9	25	17	11
Cc1cc(NC(=O)c2ccc3c(c2)OCO3)ccc1NC(=O)c1ccco1	0	21	91*	91*	92*	8	90*	100*	96*	90*
CC(=O)c1c(C)[nH]c(C(=O)OCC(=O)N2CCc3ccccc3C2)c1C	1	-2	-6	-3	-7	x	x	x	x	x
COc1cccc(OCc2nc3ccccc3[nH]2)c1	4	25	65*	67*	74*	73*	72*	93*	86*	75*
Oc1ccc(-c2csc(Nc3ccccn3)n2)cc1O	-1	-11	61*	87*	37	78*	79*	92*	49	81*
COC(=O)C1=C(C)N(CCc2cc(OC)c(OC)c(OC)c2)C(=O)N[C@H]1c1ccccc1	0	26	-4	-2	-7	x	x	x	x	x
Oc1ccc(Cl)cc1CNc1cccc2cccnc12	-9	35	88*	84*	65*	-7	18	5	4	6
N#C/C(=C\c1ccc([N+](=O)[O-])o1)c1nc2ccccc2[nH]1	x	x	11	30	11	x	x	x	x	x
Cc1ccc(S(=O)(=O)Nc2cccc(C(=O)NCCCn3ccnc3)c2)cc1F	-1	8	8	2	2	x	x	x	x	x
CC(C(=O)c1ccc(Br)cc1)[n+]1cccc(NC(=O)c2ccccc2)c1 (stereo not given)	1	31	-12	-5	-2	x	x	x	x	x
CCOc1ccc(/C=N/NC(=O)c2[nH]ncc2Br)c(O)c1	-104	-7	98*	99*	102*	99*	100*	103*	99*	52*
COc1ccc(-n2ncc3c(SCC(=O)N4CCN(c5ccccc5OC)CC4)ncnc32)cc1	-4	11	69*	32	12	6	14	7	31	1
O=C(Nc1cccc(O)c1)c1cc(-c2cccs2)on1	2	17	85*	94*	75*	94*	94*	100*	92*	95*
Cc1cccc(CCNS(=O)(=O)c2ccc3c(c2)CCN3C(=O)CCC(=O)O)c1	0	10	-2	-15	3	x	x	x	x	x
CCOC(=O)c1sc(NC(=O)c2sccc2C)cc1C	2	-86	97*	99*	100*	100*	101*	104*	99*	97*
O=C1C(Nc2ccccc2)=C(NS(=O)(=O)c2ccccc2)C(=O)c2ccccc21	0	39	9	14	9	x	x	x	x	x
CN(C)c1ccc(/C=N/NC(=O)c2ccnn2C)cc1	1	-252	91*	95*	98*	90*	90*	98*	95*	88*
COc1ccc(C)cc1NC(=O)NC1CC(=O)N(c2ccc3c(c2)OCCO3)C1 (stereo not given)	-1	9	x	x	x	x	x	x	x	x
NS(=O)(=O)c1ccc2nc(NC(=O)Nc3ccccc3F)sc2c1	-9	-4	59*	76*	59*	69*	71*	90*	58*	76*
SMILES	SENP1 inh	SENP8 block-1	SENP8 block-2	SENP6 block	SENP7 inh	SENP8 conf	SENP6 confirm	SENP7 confirm	Casp3 select	SENP luc ctr
O=C(N/N=C/c1c[nH]c2ccccc12)c1cccc([N+](=O)[O-])c1	1	35	-12	0	1	x	x	x	x	x
COCCNC(=O)CN(c1cc(Cl)ccc1OC)S(=O)(=O)c1ccc(C)c([N+](=O)[O-])c1	4	0	-3	8	-5	x	x	x	x	x
COc1ccc2[nH]c3c(=O)n(CCCCC(=O)NCCN4CCCC4)c(=S)[nH]c3c2c1	0	-219	5	6	3	x	x	x	x	x
O=C(c1ccccc1)c1ccc2c(c1)OCCCO2	-3	1	28	44	62*	28	34	75*	54*	55*
O=C(N/N=C/c1c[nH]c2ccccc12)c1cc(Br)ccc1O	-4	-216	1	-24	-3	x	x	x	x	x
c1ccc(-c2ccc(-c3cn4c(n3)CCC4)cc2)cc1	1	-444	69*	87*	73*	80*	80*	95*	66*	60*
CC(Oc1ccc2ccccc2c1)C(=O)NNC(=O)Nc1ccccc1 (stereo not given)	1	12	-6	-5	-10	x	x	x	x	x
Cc1cc(=O)oc2cc(NC(=O)c3ccccc3C(=O)O)ccc12	-2	-289	-3	1	-3	x	x	x	x	x
COC(=O)CCCC1=CC2=CC(=O)C(C)(OC(=O)c3cccs3)C(=O)C2=CN1C1CCCCC1 (stereo not given)	-9	27	5	4	-6	x	x	x	x	x
CC(=O)Nc1nc(COc2ccc3ccccc3c2)cs1	4	10	37	62*	62*	44	47	81*	x	37
O=C(NCc1ccco1)c1cc(-c2ccc3c(c2)OCO3)on1	2	-24	-6	-14	53*	-1	-6	22	19	-2
COc1ccc(-c2cn[nH]c2C)cc1	-1	10	-1	-7	1	x	x	x	x	x
CC(=O)/C(N=Nc1ccc(OC(F)(F)F)cc1)=C(\C)O	2	9	-20	-10	6	x	x	x	x	x
O=c1c2cc(-c3ccccc3)sc2nc2n1CCC2	x	x	69*	75*	72*	19	69*	92*	31	-4
Cc1cccc2sc(=S)[nH]c12	2	6	x	x	x	x	x	x	x	x
COc1ccccc1NC(=O)CCSc1nc(C)cc(C)n1	3	-1	1	0	4	x	x	x	x	x
